Test results reported in ChEMBL document CHEMBL1144035, “Synthesis, cytostatic and anti-HCV activity of 6-(N-substituted aminomethyl)-, 6-(O-substituted hydroxymethyl)- and 6-(S-substituted sulfanylmethyl)purine nucleosides” (Bioorg Med Chem, 2008).
Active and inactive are the calls of the source. No cut-off for these calls is given here.

Tests used:
[1] = test system: Hepatitis C virus; test: Antiviral activity against Hepatitis C virus 1b after 3 days; type: functional, organism-based, Hepacivirus hominis; details: genotype 1b, 72 h
[2] = test system: HL-60; test: Cytostatic activity in human HL60 cells assessed as inhibition of cell growth after 72 hrs by XTT assay; type: functional, cell-based; details: HL-60, 72 h
[3] = test system: HL-60; test: Cytostatic activity in human HL60 cells assessed as inhibition of cell growth after 72 hrs; type: functional, cell-based; details: for IC50: HL-60, 72 h
Method in brief: (§1)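 Cultures from ATCC lines: mouse leukaemia L1210 (CCL 219), human promyelocytic leukaemia HL60 (CCL 240) and human T-lymphoblastoid CCRF-CEM (CCL 119). Growth inhibition was estimated from the cell count in a haematological analyzer (haemocytometer).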

[4] = test system: CCRF-CEM; test: Cytostatic activity in human CCRF-CEM cells assessed as inhibition of cell growth after 72 hrs by XTT assay; type: functional, cell-based
[5] = test system: CCRF-CEM; test: Cytostatic activity in human CCRF-CEM cells assessed as inhibition of cell growth after 72 hrs; type: functional, cell-based; method in brief: as §1
[6] = test system: L1210; test: Cytostatic activity in mouse L1210 cells assessed as inhibition of cell growth after 72 hrs; type: functional, cell-based; details: for IC50: L1210, 72 h; method in brief: as §1
[7] = test system: HeLa; test: Cytostatic activity in human HeLa S3 cells assessed as inhibition of cell growth after 48 hrs by XTT assay; type: functional, cell-based
[8] = Cytotoxicity against human Huh7 cells after 3 days by MTT method; type: functional; details: Huh-7, 72 h
Method in brief: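 Cellular toxicity was read by MTT in Huh-7 cells carrying the con-1 HCV replicon, in duplicate (N = 2).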

[9] = test system: MT4; test: Cytotoxicity against human MT4 cells after 4 days; type: functional; details: MT4, 96 h
Method in brief: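 Cellular toxicity was measured in MT-4 cells, N = 2.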

Row | SMILES | EC50 [1] [µM] | IC50 [2] [µM] | IC50 [3] [µM] | IC50 [4] [µM] | IC50 [5] [µM] | Activity [6] | Activity [7] | CC50 [8] [µM] | IC50 [6] [µM] | Activity [5] | Activity [3] | CC50 [9] [µM]
1 | CC(=O)NNCc1ncnc2c1ncn2[C@@H]1O[C@H](CO)[C@@H](O)[C@H]1O | 65 | 11.4 | 6.6 | 10.3 | 18 | inactive | inactive | > 250 | – | – | – | –
2 | O=c1[nH]c(=O)n([C@H]2C[C@H](O)[C@@H](CO)O2)cc1F [FLOXURIDINE] | – | – | – | – | – | – | inactive | – | 0.012 | – | – | –
3 | CC(C)N(Cc1ncnc2c1ncn2[C@@H]1O[C@H](CO)[C@@H](O)[C@H]1O)C(C)C | 3 | – | 13 | – | – | – | inactive | 18 | 17 | inactive | – | –
4 | OC[C@H]1O[C@@H](n2cnc3c(CS)ncnc32)C[C@@H]1O | 20 | – | – | – | – | inactive | inactive | 41 | – | inactive | inactive | –
5 | C[C@@]1(O)[C@H](O)[C@@H](CO)O[C@H]1n1cnc2c(N)ncnc21 | 0.23 | – | – | – | – | – | inactive | > 100 | – | – | – | –
6 | OC[C@H]1O[C@@H](n2cnc3c(CSc4nc5ccccc5s4)ncnc32)[C@H](O)[C@@H]1O | > 100 | – | – | – | – | inactive | inactive | > 100 | – | inactive | inactive | –
7 | OC[C@H]1O[C@@H](n2cnc3c(CN4CCCCC4)ncnc32)[C@H](O)[C@@H]1O | 42 | – | 6.9 | – | – | – | inactive | 87 | 12.2 | inactive | – | –
8 | O=C(O)CSCc1ncnc2c1ncn2[C@@H]1O[C@H](CO)[C@@H](O)[C@H]1O | > 100 | – | – | – | – | inactive | inactive | > 100 | – | inactive | inactive | –
9 | O=C(O)CNCc1ncnc2c1ncn2[C@@H]1O[C@H](CO)[C@@H](O)[C@H]1O | 87 | – | – | – | – | inactive | inactive | > 100 | – | inactive | inactive | –
10 | CC(=O)N(Cc1ncnc2c1ncn2[C@@H]1O[C@H](CO)[C@@H](O)[C@H]1O)C1CCCCC1 | > 100 | – | – | – | – | inactive | inactive | > 100 | – | inactive | inactive | –
11 | OCc1ncnc2c1ncn2[C@@H]1O[C@H](CO)[C@@H](O)[C@H]1O | – | – | 0.01 | – | 0.15 | – | inactive | – | – | – | – | –
12 | O=C1CCCN1Cc1ncnc2c1ncn2[C@@H]1O[C@H](CO)[C@@H](O)[C@H]1O | 14 | – | – | – | – | inactive | inactive | 45 | – | inactive | inactive | –
13 | CC(=O)N(Cc1ncnc2c1ncn2[C@H]1C[C@H](O)[C@@H](CO)O1)C1CCCCC1 | 20 | – | – | – | – | inactive | inactive | > 100 | – | inactive | inactive | > 100
14 | OC[C@H]1O[C@@H](n2cnc3c(COc4ccccn4)ncnc32)[C@H](O)[C@@H]1O | > 250 | 14.3 | 12 | 10.8 | 16.6 | inactive | inactive | > 250 | – | – | – | –
15 | O=c1ccccn1Cc1ncnc2c1ncn2[C@@H]1O[C@H](CO)[C@@H](O)[C@H]1O | 91 | – | – | – | – | inactive | inactive | > 100 | – | inactive | inactive | –
16 | CC(=O)N(C)Cc1ncnc2c1ncn2[C@@H]1O[C@H](CO)[C@@H](O)[C@H]1O | > 100 | – | – | – | – | inactive | inactive | > 100 | – | inactive | inactive | –
17 | CN(Cc1ccccc1)Cc1ncnc2c1ncn2[C@@H]1O[C@H](CO)[C@@H](O)[C@H]1O | 9 | 2.4 | 5.6 | – | 20.3 | – | inactive | 9 | 4.8 | – | – | –
18 | CC(=O)N(Cc1ncnc2c1ncn2[C@@H]1O[C@H](CO)[C@@H](O)[C@H]1O)C1CC1 | > 100 | – | – | – | – | inactive | inactive | > 100 | – | inactive | inactive | –
19 | OC[C@H]1O[C@@H](n2cnc3c(CSc4ccccn4)ncnc32)[C@H](O)[C@@H]1O | 44 | – | – | – | – | inactive | inactive | > 100 | – | inactive | inactive | > 100
20 | OC[C@H]1O[C@@H](n2cnc3c(CS)ncnc32)[C@H](O)[C@@H]1O | 39 | 1.2 | 3.5 | – | – | inactive | inactive | 54 | – | inactive | – | –
21 | OC[C@H]1O[C@@H](n2cnc3c(CSc4ccccc4)ncnc32)[C@H](O)[C@@H]1O | > 100 | – | – | – | – | inactive | inactive | > 100 | – | inactive | inactive | –
22 | OC[C@H]1O[C@@H](n2cnc3c(COc4ccccc4)ncnc32)[C@H](O)[C@@H]1O | > 100 | – | – | – | – | inactive | inactive | > 100 | – | – | inactive | –
23 | OC[C@H]1O[C@@H](n2cnc3c(CN4CCOCC4)ncnc32)[C@H](O)[C@@H]1O | 186 | – | 13 | – | – | inactive | inactive | > 250 | – | inactive | – | –
24 | CN(C)Cc1ncnc2c1ncn2[C@@H]1O[C@H](CO)[C@@H](O)[C@H]1O | 41 | – | 4 | – | – | – | inactive | > 100 | 5.1 | inactive | – | –
25 | OCCSCc1ncnc2c1ncn2[C@@H]1O[C@H](CO)[C@@H](O)[C@H]1O | 46 | – | – | – | – | inactive | inactive | > 100 | – | inactive | inactive | > 100
26 | OC[C@H]1O[C@@H](n2cnc3c(CN4CCSC4)ncnc32)[C@H](O)[C@@H]1O | 7 | 3.12 | 5.2 | – | 19.6 | – | inactive | 21 | 7.8 | – | – | –
27 | O=c1ccn(Cc2ncnc3c2ncn3[C@@H]2O[C@H](CO)[C@@H](O)[C@H]2O)cc1 | > 100 | – | – | – | – | inactive | inactive | > 100 | – | inactive | inactive | –
28 | CC(=O)N(Cc1ccccc1)Cc1ncnc2c1ncn2[C@@H]1O[C@H](CO)[C@@H](O)[C@H]1O | > 100 | – | – | – | – | inactive | inactive | > 100 | – | inactive | inactive | –
